Assay results taken from ChEMBL document CHEMBL5356992, “New nitazoxanide derivatives: design, synthesis, biological evaluation, and molecular docking studies as antibacterial and antimycobacterial agents” (RSC Med Chem, 2023).
In brackets after ≈: the same amount, converted by molar mass.

Columns and labels:
Escherichia coli [1] = test: Potency index, ratio of nitazoxanide MIC to test compound MIC for antibacterial activity against Escherichia coli ATCC 8739; assay type: functional
Escherichia coli [2] = test: Antibacterial activity against Escherichia coli ATCC 8739 by broth microdilution method; assay type: functional
Outline: (§1)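 CLSI broth microdilution on wild-type strains. E. coli ATCC 8739, P. aeruginosa ATCC 27853 and K. pneumoniae ATCC 10031 served as Gram-negatives. S. aureus ATCC 6538 and E. faecalis ATCC 19433 served as Gram-positives. H. pylori ATCC 700392 was tested as the […]. Ciprofloxacin was the reference drug. MIC is given in μM as the mean of three experiments.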

Helicobacter pylori = test: Antibacterial activity against Helicobacter pylori ATCC 700392 by broth microdilution method; assay type: functional; outline: as §1
[3] = tested on: Mycobacterium tuberculosis; test: Antimycobacterial activity against Mycobacterium tuberculosis H37Rv incubated for 7 days by alamar blue assay; assay type: functional; conditions: 168 h, time 7 day
Outline: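 Two-fold serial dilutions in 7H9-S, with growth and sterile controls, incubated at 37 °C for 7 days. Alamar Blue then added and incubated overnight. MIC is the lowest concentration preventing the blue-to-pink change. Means of three experiments.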

Enterococcus faecalis [4] = test: Antibacterial activity against Enterococcus faecalis ATCC 19433 by broth microdilution method; assay type: functional; outline: as §1
RAW264.7 = test: Cytotoxicity against mouse RAW264.7 cells at 25 ug/ml incubated for 48 hrs by MTT assay; assay type: toxicity, cell-based; conditions: raw264.7, 48 h, at 25 µg/mL
Outline: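 RAW 264.7 mouse macrophages were grown in RPMI with 10% FBS plus penicillin/streptomycin to 80–90% confluency. About 5000 cells/well were seeded on poly-L-lysine-coated plates and held 24 h at 37 °C, 5% CO2. Compound was added at 25 μg mL−1 for 48 h at 37 °C. MTT (0.5 mg mL−1) was added for 3 h, and formazan was read at 595 and 625 nm. Result is % inhibition.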

Staphylococcus aureus [5] = test: Antibacterial activity against Staphylococcus aureus ATCC 6538 by broth microdilution method; assay type: functional; outline: as §1
[6] = Selectivity index, ratio of cytotoxicity against mouse RAW264.7 cells to MIC for Mycobacterium tuberculosis H37Rv; assay type: toxicity, cell-based; conditions: read-out: Selectivity Index
Outline: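 SI is cytotoxicity divided by the MABA MIC (μg mL⁻¹) against H37Rv. For cytotoxicity, RAW 264.7 cells were grown in RPMI with 10% FBS and penicillin/streptomycin. About 5000 cells per well were seeded on poly-L-lysine plates and held 24 h at 37 °C, 5% CO2. Compounds were added at 25 μg mL⁻¹ for 48 h, then MTT (0.5 mg mL⁻¹) for 3 h. Formazan was read at 595/625 nm and reported as % inhibition.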

Klebsiella pneumoniae [7] = test: Antibacterial activity against Klebsiella pneumoniae ATCC 10031 by broth microdilution method; assay type: functional; outline: as §1
Pseudomonas aeruginosa [8] = test: Antibacterial activity against Pseudomonas aeruginosa ATCC 27853 by broth microdilution method; assay type: functional; outline: as §1
[9] = tested on: Mycobacterium tuberculosis; test: Potency index, ratio of ethambutol MIC to test compound MIC for antitubercular activity against Mycobacterium tuberculosis H37Rv; assay type: functional
Enterococcus faecalis [10] = test: Potency index, ratio of nitazoxanide MIC to test compound MIC for antibacterial activity against Enterococcus faecalis ATCC 19433; assay type: functional
[11] = tested on: Mycobacterium tuberculosis; test: Potency index, ratio of nitazoxanide MIC to test compound MIC for antitubercular activity against Mycobacterium tuberculosis H37Rv; assay type: functional
Pseudomonas aeruginosa [12] = test: Potency index, ratio of nitazoxanide MIC to test compound MIC for antibacterial activity against Pseudomonas aeruginosa ATCC 27853; assay type: functional
Staphylococcus aureus [13] = test: Potency index, ratio of nitazoxanide MIC to test compound MIC for antibacterial activity against Staphylococcus aureus ATCC 6538; assay type: functional
Klebsiella pneumoniae [14] = test: Potency index, ratio of nitazoxanide MIC to test compound MIC for antibacterial activity against Klebsiella pneumoniae ATCC 10031; assay type: functional

Row | Compound | Ratio (Escherichia coli [1]) | MIC (Escherichia coli [2]) | MIC (Helicobacter pylori) | MIC [3] | MIC (Enterococcus faecalis [4]) | Cell growth inhibition (RAW264.7) | MIC (Staphylococcus aureus [5]) | selectivity ratio [6] | MIC (Klebsiella pneumoniae [7]) | MIC (Pseudomonas aeruginosa [8]) | Ratio [9] | Ratio (Enterococcus faecalis [10]) | Ratio [11] | Ratio (Pseudomonas aeruginosa [12]) | Ratio (Staphylococcus aureus [13]) | Ratio (Klebsiella pneumoniae [14])
1 | [N-]=[N+]=Nc1ccc(C(=O)Nc2ncc([N+](=O)[O-])s2)c(O)c1 | 20 | 4.89 µM (≈ 1.5 µg/mL) | 104 µM (≈ 32 µg/mL) | 3.12 µg/mL (≈ 10.2 µM) | 26.1 µM (≈ 8 µg/mL) | 28.53% | 9.79 µM (≈ 3 µg/mL) | 8 | 313 µM (≈ 96 µg/mL) |  |  |  |  |  |  | 
2 | O=C(Nc1ncc([N+](=O)[O-])s1)c1ccc(-n2cc(CO)nn2)cc1O |  |  | 44.1 µM (≈ 16 µg/mL) | > 25 µg/mL | 132 µM (≈ 48 µg/mL) |  |  |  | 88.3 µM (≈ 32 µg/mL) | 353 µM (≈ 128 µg/mL) |  |  |  |  |  | 
3 | O=C(Nc1ncc([N+](=O)[O-])s1)c1ccccc1O [TIZOXANIDE] |  | 181 µM (≈ 48 µg/mL) | 11.3 µM (≈ 3 µg/mL) |  | 136 µM (≈ 36 µg/mL) |  | 151 µM (≈ 40 µg/mL) |  | 241 µM (≈ 64 µg/mL) | 362 µM (≈ 96 µg/mL) |  |  |  |  |  | 
4 | CC[C@@H](CO)NCCN[C@@H](CC)CO [ETHAMBUTOL] |  |  |  | 1.56 µg/mL (≈ 7.64 µM) |  |  |  |  |  |  |  |  |  |  |  | 
5 | CC(=O)Oc1cc(N=[N+]=[N-])ccc1C(=O)Nc1ncc([N+](=O)[O-])s1 |  | 8.61 µM (≈ 3 µg/mL) | 11.5 µM (≈ 4 µg/mL) | 1.56 µg/mL (≈ 4.48 µM) | 2.15 µM (≈ 0.749 µg/mL) | 17.54% | 11.5 µM (≈ 4 µg/mL) | 16 | 34.5 µM (≈ 12 µg/mL) | 91.9 µM (≈ 32 µg/mL) | 1.7 | 25 | 5 |  |  | 
6 | O=C(Nc1ncc([N+](=O)[O-])s1)c1ccc(-n2cc(CN3CCN(c4ccccc4)CC3)nn2)cc1O |  | 11.8 µM (≈ 6 µg/mL) | 31.6 µM (≈ 16 µg/mL) | > 25 µg/mL | 1.97 µM (≈ 0.998 µg/mL) |  | 505 µM (≈ 256 µg/mL) |  | 253 µM (≈ 128 µg/mL) | 2.96 µM (≈ 1.5 µg/mL) |  | 25 |  | >50 |  | 
7 | COc1ccc2c(c1)C(=O)C(=O)N2Cc1cn(-c2ccc(C(=O)Nc3ncc([N+](=O)[O-])s3)c(O)c2)nn1 |  | 15.3 µM (≈ 8 µg/mL) | 9.58 µM (≈ 5 µg/mL) | > 25 µg/mL | 184 µM (≈ 96 µg/mL) |  | 92 µM (≈ 48 µg/mL) |  | 491 µM (≈ 256 µg/mL) |  |  |  |  |  |  | 
8 | O=C(O)c1cn(C2CC2)c2cc(N3CCNCC3)c(F)cc2c1=O [CIPROFLOXACIN] |  | 0.3 µM (≈ 0.0994 µg/mL) | 1.5 µM (≈ 0.497 µg/mL) |  | 6.03 µM (≈ 2 µg/mL) |  | 3.01 µM (≈ 0.997 µg/mL) |  | 9.05 µM (≈ 3 µg/mL) | 4.53 µM (≈ 1.5 µg/mL) |  |  |  |  |  | 
9 | O=C(Nc1ncc([N+](=O)[O-])s1)c1ccc(-n2cc(CSc3nc4ccccc4s3)nn2)cc1O | 20 | 3.9 µM (≈ 2 µg/mL) | 15.6 µM (≈ 8 µg/mL) | > 25 µg/mL |  |  | 3.9 µM (≈ 2 µg/mL) |  | 23.4 µM (≈ 12 µg/mL) | 31.3 µM (≈ 16 µg/mL) |  |  |  |  | 25 | 
10 | Cc1ccc2c(c1)C(=O)C(=O)N2Cc1cn(-c2ccc(C(=O)Nc3ncc([N+](=O)[O-])s3)c(O)c2)nn1 | 20 | 1.48 µM (≈ 0.748 µg/mL) | 2.96 µM (≈ 1.5 µg/mL) | > 25 µg/mL | 5.93 µM (≈ 3 µg/mL) |  | 506 µM (≈ 256 µg/mL) |  | 3.95 µM (≈ 2 µg/mL) | 7.91 µM (≈ 4 µg/mL) |  | 25 |  |  |  | <=20
11 | O=C(O)c1cn(-c2ccc(C(=O)Nc3ncc([N+](=O)[O-])s3)c(O)c2)nn1 |  | 6.64 µM (≈ 2.5 µg/mL) | 21.2 µM (≈ 8 µg/mL) | 25 µg/mL (≈ 66.4 µM) |  | 27.5% | 85 µM (≈ 32 µg/mL) | 1 | 15.9 µM (≈ 6 µg/mL) | 10.6 µM (≈ 4 µg/mL) |  |  |  |  |  | 
12 | O=C(Nc1ncc([N+](=O)[O-])s1)c1ccc(-n2cc(CN3C(=O)C(=O)c4cc(F)ccc43)nn2)cc1O |  |  | 3.92 µM (≈ 2 µg/mL) | > 25 µg/mL | 4.9 µM (≈ 2.5 µg/mL) |  | 15.7 µM (≈ 8 µg/mL) |  |  | 7.85 µM (≈ 4 µg/mL) |  | 25 |  | >50 |  | 
